Results from ChEMBL document CHEMBL1275461, “Early bactericidal activity and pharmacokinetics of the diarylquinoline TMC207 in treatment of pulmonary tuberculosis” (Antimicrob Agents Chemother, 2008).
≈ marks a conversion by molar mass, not a printed value.

Legend:
[1] = tested on: Mycobacterium tuberculosis; experiment: Bactericidal activity against Mycobacterium tuberculosis in pulmonary tuberculosis patient assessed as reduction in sputum bacterial count at 100 […], po once daily measured after 3 days; format: functional
Outline: (§1)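 Hospitalized treatment-naïve smear-positive patients took oral doses once daily, observed, after breakfast. Sputum was pooled over 16 h overnight at baseline, after each of the 7 dosing days, and on the night after the first standard-therapy dose. Sputum was stirred, digested with dithiothreitol for 20 min at room temperature, and diluted 10-fold. Dilutions were plated in quadruplicate on selective 7H11 agar and counted after 3-4 weeks at 37°C at 20-200 colonies. The read-out was change in log10 CFU/ml from baseline, with a count of 0 set to log 0.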

[2] = Drug uptake in pulmonary tuberculosis patient at 400 mg/kg, po once daily for 7 days by liquid chromatography-MS/MS analysis; format: ADME, organism-based; parameters: dose 400 mg/kg, route oral; settings: human, in vivo, read-out: Drug uptake
Outline: (§2)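 Treatment-naïve smear-positive pulmonary TB patients, hospitalized; 7-day oral once-daily monotherapy, directly observed, within 30 min after breakfast. Heparinized plasma taken predose and 1, 2, 3, 4, 5, 6, 8, 12 and 24 h postdose on day 7, plus predose on days 5 and 6. Parent drug and N-monodesmethyl metabolite measured by validated LC-MS/MS. Noncompartmental parameters; AUC0-24 by linear trapezoidal rule.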

[3] = tested on: Mycobacterium tuberculosis; experiment: Bactericidal activity against Mycobacterium tuberculosis in pulmonary tuberculosis patient assessed as reduction in sputum bacterial count at 400 mg/kg, po once daily measured after 6 days; format: functional; outline: as §1
[4] = Cmax in pulmonary tuberculosis patient at 100 […], po once daily for 7 days by liquid chromatography-MS/MS analysis; format: ADME, organism-based; parameters: dose 100 mg/kg, route oral; settings: human, in vivo; outline: as §2
[5] = Cmax in pulmonary tuberculosis patient at 25 mg/kg, po once daily for 7 days by liquid chromatography-MS/MS analysis; format: ADME, organism-based; parameters: dose 25 mg/kg, route oral; settings: human, in vivo; outline: as §2
[6] = tested on: Mycobacterium tuberculosis; experiment: Bactericidal activity against Mycobacterium tuberculosis in pulmonary tuberculosis patient assessed as reduction in sputum bacterial count at 100 […], po once daily measured after 2 days; format: functional; outline: as §1
[7] = tested on: Mycobacterium tuberculosis; experiment: Bactericidal activity against Mycobacterium tuberculosis in pulmonary tuberculosis patient assessed as reduction in sputum bacterial count at 400 mg/kg, po once daily measured after 3 days; format: functional; outline: as §1
[8] = tested on: Mycobacterium tuberculosis; experiment: Bactericidal activity against Mycobacterium tuberculosis in pulmonary tuberculosis patient assessed as reduction in sputum bacterial count at 25 mg/kg, po once daily measured after 7 days; format: functional; outline: as §1
Homo sapiens [9] = experiment: Toxicity in pulmonary tuberculosis patient assessed as somnolence at 400 mg/kg, po once daily for 7 days; format: organism-based; parameters: dose 400 mg/kg, route oral; settings: in vivo, 168 h
Homo sapiens [10] = experiment: Cardiotoxicity in pulmonary tuberculosis patient assessed as increase in QT interval at 100 […], po once daily for 7 days; format: toxicity, organism-based; parameters: dose 100 mg/kg, route oral; settings: in vivo, 168 h
Homo sapiens [11] = experiment: Toxicity in pulmonary tuberculosis patient assessed as hemoptysis at 400 mg/kg, po once daily; format: organism-based; parameters: dose 400 mg/kg, route oral; settings: in vivo
[12] = tested on: Mycobacterium tuberculosis; experiment: Bactericidal activity against Mycobacterium tuberculosis in pulmonary tuberculosis patient assessed as reduction in sputum bacterial count at 400 […], po once daily measured after 1 day; format: functional; outline: as §1
[13] = Cmax in pulmonary tuberculosis patient at 400 mg/kg, po once daily for 7 days by liquid chromatography-MS/MS analysis; format: ADME, organism-based; parameters: dose 400 mg/kg, route oral; settings: human, in vivo; outline: as §2
[14] = tested on: Mycobacterium tuberculosis; experiment: Bactericidal activity against Mycobacterium tuberculosis in pulmonary tuberculosis patient assessed as reduction in sputum bacterial count at 100 […], po once daily measured after 6 days; format: functional; outline: as §1
[15] = tested on: Mycobacterium tuberculosis; experiment: Antimicrobial activity against drug-sensitive Mycobacterium tuberculosis; format: functional
[16] = tested on: Mycobacterium tuberculosis; experiment: Bactericidal activity against Mycobacterium tuberculosis in pulmonary tuberculosis patient assessed as reduction in sputum bacterial count at 25 […], po once daily measured after 1 day; format: functional; outline: as §1
[17] = tested on: Mycobacterium tuberculosis; experiment: Bactericidal activity against Mycobacterium tuberculosis in pulmonary tuberculosis patient assessed as reduction in sputum bacterial count at 25 mg/kg, po once daily measured on day 8 after starting standard TB therapy; format: functional; outline: as §1
[18] = Tmax in pulmonary tuberculosis patient at 100 […], po once daily for 7 days by liquid chromatography-MS/MS analysis; format: ADME, organism-based; parameters: dose 100 mg/kg, route oral; settings: human, in vivo; outline: as §2
[19] = tested on: Mycobacterium tuberculosis; experiment: Bactericidal activity against Mycobacterium tuberculosis in pulmonary tuberculosis patient assessed as reduction in sputum bacterial count at 400 mg/kg, po once daily measured after 7 days; format: functional; outline: as §1
[20] = Tmax in pulmonary tuberculosis patient at 400 mg/kg, po once daily for 7 days by liquid chromatography-MS/MS analysis; format: ADME, organism-based; parameters: dose 400 mg/kg, route oral; settings: human, in vivo; outline: as §2
[21] = tested on: Mycobacterium tuberculosis; experiment: Bactericidal activity against Mycobacterium tuberculosis in pulmonary tuberculosis patient assessed as reduction in sputum bacterial count at 400 mg/kg, po once daily measured after 2 days; format: functional; outline: as §1
Homo sapiens [22] = experiment: Steady-state plasma concentration in pulmonary tuberculosis patient at 400 mg/kg, po once daily for 7 days by liquid chromatography-MS/MS analysis; format: ADME, organism-based; parameters: dose 400 mg/kg, route oral; settings: in vivo, 168 h; outline: as §2
[23] = tested on: Mycobacterium tuberculosis; experiment: Bactericidal activity against Mycobacterium tuberculosis in pulmonary tuberculosis patient assessed as reduction in sputum bacterial count at 25 mg/kg, po once daily measured after 5 days; format: functional; outline: as §1
[24] = tested on: Mycobacterium tuberculosis; experiment: Bactericidal activity against Mycobacterium tuberculosis in pulmonary tuberculosis patient assessed as reduction in sputum bacterial count at 100 […], po once daily measured after 4 days; format: functional; outline: as §1

Q: For `COc1nc2ccc(Br)cc2cc1[C@@H](c1ccccc1)[C@@](O)(CCN(C)C)c1cccc2ccccc12` [BEDAQUILINE], which log10CFU/ml [1] is on record?
A: Its log10CFU/ml is -0.37.

Q: What about the concentration at 168 h [2] of the same compound?
A: Its concentration at 168 h is 1530 ng/mL.

Q: What about the log10CFU/ml [3] of the same compound?
A: The log10CFU/ml was -0.46.

Q: And the Cmax [4]?
A: The Cmax was 1210 ng/mL.

Q: And the Cmax [5]?
A: Its Cmax is 319 ng/mL.

Q: And the log10CFU/ml [6]?
A: The log10CFU/ml was -0.2.

Q: And the log10CFU/ml [7]?
A: The log10CFU/ml was -0.31.

Q: And the log10CFU/ml [8]?
A: Its log10CFU/ml is -0.04.

Q: What about the Activity (Homo sapiens [9]) of the same compound?
A: The Activity was 7%.

Q: And the Time (Homo sapiens [10])?
A: Its Time is 7.1 ms.

Q: And the Activity (Homo sapiens [11])?
A: The Activity was 21.4%.

Q: And the log10CFU/ml [12]?
A: Its log10CFU/ml is -0.07.

Q: And the Cmax [13]?
A: The Cmax was 5500 ng/mL.

Q: What about the log10CFU/ml [14] of the same compound?
A: Its log10CFU/ml is -0.09.

Q: What about the MIC [15] of the same compound?
A: The MIC was 0.03 µg/mL (≈ 0.054 µM).

Q: And the log10CFU/ml [16]?
A: Its log10CFU/ml is -0.06.

Q: And the log10CFU/ml [17]?
A: The log10CFU/ml was -0.46.

Q: And the Tmax [18]?
A: Its Tmax is 4 h.

Q: And the log10CFU/ml [19]?
A: The log10CFU/ml was -0.77.

Q: What about the Tmax [20] of the same compound?
A: Its Tmax is 4 h.

Q: What about the log10CFU/ml [21] of the same compound?
A: The log10CFU/ml was 0.04.

Q: What about the Css (Homo sapiens [22]) of the same compound?
A: Its Css is 2696 ng/mL.

Q: And the log10CFU/ml [23]?
A: Its log10CFU/ml is -0.09.

Q: And the log10CFU/ml [24]?
A: Its log10CFU/ml is -0.24.
